STAT3 activator – IL-6 driven STAT3 reporter potentiators, primary screen, U3A cells, luciferase, luminescence, MLSCN library; IL-6 STAT3-luciferase reporter; 100% = signal with IL-6 EC80 alone; activation (% of control), % at 5.6 µM; 0.91% of 190,000 active; AID 871, 2007;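 active means activation above the screen-wide mean of compound activation plus 3 SD, cut at about 130% in these data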;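 further: 0% = background luminescence of wells with medium and substrate only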
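System – human U3A cells carrying STAT3-luciferase construct · Probe or stimulus – Interleukin-6, 33 ng/mL · Schedule – compound 1 h, then IL-6 6 h at 37 °C · Signal – luminescence from STAT3-driven luciferase reporter · Evaluation – percent of IL-6-only median luminescence · Benchmarks – IL-6-only high control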
STAT1 inh – STAT1 signaling inhibitors, primary screen, cell-based, HTS, luciferase reporter | NIH 3T3 STAT1-luciferase reporter, IFN-gamma, luminescence | inhibition, % at 5.5 µM | 0.35% of 200,000 active | AID 920, 2007;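 active means inhibition above a set limit, the mean inhibition across all tested compounds plus 3 SD, cut at about 34% in these data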;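 further: 0% = IFN-gamma with DMSO and 100% = IFN-gamma with 300 µM nifuroxazide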
C8 TRAIL sens – viability loss with TRAIL in NB7+C8 cells, primary screen, TRAIL sensitizer project, cell-based, ATPlite luminescence. inhibition (viability loss, TRAIL sensitization), % at 10 µM. 1% of 360,000 active. AID 624354, 2012;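 active means compounds causing at least 50% loss of cell viability in the single-dose screen, relative to plate controls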
STAT3 inh – IL-6 driven STAT3 reporter inhibitors, primary screen, U3A cells, luciferase, luminescence, MLSCN library. IL-6 STAT3-luciferase reporter; host cell line lacks STAT1. inhibition, % at 5.5 µM. 0.89% of 190,000 active;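 active means inhibition above the mean inhibition across all screened compounds plus 3 SD, cut at about 44% in these data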;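 further: 0% = DMSO only wells and 100% = 100 µM nifuroxazide control wells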
PPC-1+TRAIL kill – compounds killing PPC-1 cancer cells with TRAIL present, primary screen, TRAIL potentiator project, ATPLite luminescence, uHTS. PPC-1 cells + TRAIL, ATPLite viability luminescence. cell killing (% activity), % at 4 µM or 5 µM. 0.41% of 220,000 active. AID 1443, 2008;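 active means cell killing above 50% in the first pass at 4 µM, then a duplicate retest at 5 µM averaging 50% or more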;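 further: plate controls were cells with TRAIL plus DMSO for no effect and medium-only wells lacking cells for full effect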
* marks the source's active call; other numbers are inactive results; x = not tested or not shown. Sampled rows, rich in hits. Any-hit rate of the full collection: about 1.8%.

SMILES | STAT3 activator | STAT1 inh | C8 TRAIL sens | STAT3 inh | PPC-1+TRAIL kill
Nc1nc(=S)c2ncn([C@@H]3O[C@H](CO)[C@@H](O)[C@H]3O)c2[nH]1 | x | x | 73.3* | x | x
COCCn1c(N)c(Sc2ccc(Cl)cc2)c(=O)[nH]c1=O | x | x | -2.3 | x | x
COc1cc2c(cc1NC(=O)c1cccc([N+](=O)[O-])c1)oc1ccccc12 | 88.1 | -15.1 | 49.6* | 21.4 | 18.2
C/C(=N/NC(=O)c1ccccn1)c1ccc(O)cc1 | x | x | 16.1 | x | 6.9
CCN1CCN(c2nc3c(C)cccn3c(=O)c2/C=C(\C#N)C(=O)NCCOC)CC1 | x | x | -32.3 | x | x
Nc1cc(-c2cccc(Br)c2)nn1Cc1ccccc1 | 95.7 | -10.4 | 6.6 | 8.8 | 9.8
Fc1ccccc1-c1nc(NCCCN2CCOCC2)c2ccccc2n1 | 108.0 | 4.4 | -6.1 | 0.0 | 9.4
NC(=O)c1ccc(NC(=O)c2ccc(CN3CCOCC3)cc2)cc1 | 103.1 | -3.1 | -3.6 | -3.5 | -12.9
COc1ccc(CC(N)c2csc(NC(=O)c3cc(C(C)(C)C)nn3Cc3ccccc3)n2)cc1 (stereo not given) | x | x | 50.4* | x | x
Cc1cc(C)n(-c2nc3ccccc3c(=O)n2OCc2ccc(F)cc2)n1 | 135.2* | 9.7 | 3.4 | -31.1 | 16.3
Cc1cc2c(cc1C)-n1nnnc1C(N1CCCC1)C(=O)N2 (stereo not given) | x | x | -2.7 | x | x
CN(C(=O)c1ccc(NC(=O)Cc2cccc(NC(=O)C3CCCN(S(=O)(=O)c4cccc([N+](=O)[O-])c4)C3)c2)cc1)C1CC1 (stereo not given) | x | x | 53.8* | x | x
COc1ccc(-c2ccc(-c3nnn(CC(=O)N4CCOCC4)n3)cc2)cc1 | 90.9 | -15.5 | 52.2* | 20.1 | -0.5
CC(=O)Nc1ccc(/C=N/Nc2nncc3ccccc23)cc1 | x | x | 41.0 | x | x
Fc1ccc(Nc2nc(-c3cccnc3)cs2)cc1 | 157.0* | -41.6 | 5.9 | -64.1 | x
COc1ccc(Cl)cc1C(=O)Nc1ccc2c(c1)OCCO2 | x | x | 51.8* | x | x
Cn1cnc([N+](=O)[O-])c1Sc1nc(N)nc2c1ncn2C1OC(CO)C(O)C1O (stereo not given) | x | x | 70.5* | x | x
O=C(COC(=O)c1ccco1)Nc1ccc(N2CCOCC2)cc1 | x | x | -5.4 | x | x
Cc1ccc(N2C(=O)CC(c3c[nH]c4ccccc34)C2=O)cc1 (stereo not given) | 96.5 | 3.3 | -5.8 | 5.5 | 31.5
COc1ccccc1-c1cccc2nccn12 | x | x | -8.0 | x | x
Cc1ccc(S(=O)(=O)n2ccc3c(OCCOCCNCc4ccc(F)cc4)cccc32)cc1 | x | x | 52.5* | x | x
COc1ccc(C)cc1NC(=O)CN(Cc1nnc(-c2ccc(Cl)cc2)o1)C1CCCC1 | 104.4 | -1.9 | 84.7* | -0.7 | 24.8
Cc1ccc(Nc2nc(CSc3nnc(-c4ccncc4)n3C)cs2)cc1 | 69.7 | 6.3 | 76.5* | 38.3 | 72.1*
C=CCc1cccc2cc(C(=O)Nc3ccccc3C(=O)O)c(=O)oc12 | 99.6 | 71.8* | -20.6 | 6.0 | -8.6
O=c1cc(-c2cccc(F)c2)[nH]c2ccccc12 | 133.3* | -8.7 | 5.6 | -42.7 | 4.8
SMILES | STAT3 activator | STAT1 inh | C8 TRAIL sens | STAT3 inh | PPC-1+TRAIL kill
Cc1ccc(C(=O)Oc2cc(C)[nH]c(=O)c2[N+](=O)[O-])cc1 | 98.0 | 14.3 | -1.4 | 6.0 | 13.9
COc1ccc(-c2cc(C(=O)OCC(=O)Nc3cc(C)on3)c3ccccc3n2)cc1OC | 86.3 | 1.6 | 17.0 | 17.6 | 30.3
Cc1csc(NC(=S)NC(=O)c2ccccc2)n1 | x | x | 71.8* | x | x
Nc1[nH]c(=O)nc2snnc12 | x | x | 7.1 | x | x
Cc1ccccc1S(=O)(=O)N1CCN(c2ccc3c(c2)C2CC3CCN2C(=O)OCc2ccccc2)CC1 (stereo not given) | x | x | 4.7 | x | x
Cc1ccc2nc(-c3ccc(O)c(O)c3)cn2c1 | x | x | 75.8* | x | x
CC(=O)c1cccc(NC(=O)C2CC(=O)N(C3CCCC3)C2)c1 (stereo not given) | x | x | 5.9 | x | x
Cc1ccc(CNC(=O)/C=C/[C@H]2O[C@@H](n3cc(C)c(=O)[nH]c3=O)C[C@@H]2O)o1 | x | x | -27.3 | x | x
CCCS(=O)(=O)NC(=O)C1(C)CCCN(C(=O)c2c(OC)cccc2OC)C1 (stereo not given) | x | x | -10.1 | x | x
CCOc1ccc(NC(=O)c2ccc3c(c2)S(=O)(=O)N=C2CCCCCN23)cc1 | x | x | -12.7 | x | x
Cc1cccc(-c2ccc(O)cc2CN2CCN(c3ncc(Cc4ccccc4)cn3)CC2)c1 | x | x | -6.2 | x | x
Oc1cccc2ccc(Nc3ccccn3)nc12 | 75.5 | -4.7 | 83.5* | 34.5 | -3.9
Cc1nn(C)cc1/C=C/C(=O)c1ccccc1 | 115.0 | -11.9 | 36.2 | -11.0 | 29.6
CCN1CCN(c2ccc(S(=O)(=O)N3CCCCC3)cc2NC(=O)c2ccc([N+](=O)[O-])s2)CC1 | x | x | 53.1* | x | x
Cc1cc(C)n(-c2nc3ccccc3c(=O)n2OCC(=O)OCc2ccccc2)n1 | 98.7 | -4.9 | 3.7 | 10.3 | -0.8
Brc1ccc(-c2nnc(-c3ccccc3Br)o2)cc1 | 98.3 | -67.9 | 39.0 | 8.3 | 28.7
C(/C=C/c1ccccn1)=C\c1ccccc1 | x | x | 51.1* | x | x
C/C(=N\NC(=O)c1cccc(N/N=C(\C)c2cc(O)ccc2O)c1)c1cc(O)ccc1O | 91.4 | -9.9 | 55.4* | 14.9 | 20.4
CN(C)S(=O)(=O)c1cccc(NC(=O)c2cccc(S(=O)(=O)N3CCc4ccccc43)c2)c1 | x | x | 23.8 | x | x
CCCn1c(=O)n(C)c(=O)c2c(SCC(=O)NCC(c3ccccc3)N(C)C)nc(CC(C)C)nc21 (stereo not given) | x | x | 8.4 | x | x
CCS(=O)(=O)c1ncc(Cl)c(C(=O)Nc2ccccc2OC)n1 | x | x | 89.5* | x | x
O=C(Nc1cnc2ccccc2c1)c1cccc(-n2cnnn2)c1 | 138.1* | -38.3 | 8.5 | -34.5 | 13.5
CC(C)NC(=O)C1(C)CN(S(C)(=O)=O)CC(=O)N1CCc1ccccc1 (stereo not given) | x | x | 1.8 | x | x
Nc1nc(=S)c2ncn(C3OC(CO)C(O)C3O)c2[nH]1 (stereo not given) | x | x | 56.0* | x | -22.3
COc1ccc(C2NN=C(c3ccc(C)cc3)S2)cc1OC (stereo not given) | 94.5 | -40.4 | 58.9* | 10.1 | 30.7
SMILES | STAT3 activator | STAT1 inh | C8 TRAIL sens | STAT3 inh | PPC-1+TRAIL kill
Cc1ccc(/C(N)=N/OC(=O)c2cccc(Cn3cc(C(F)(F)F)ccc3=O)c2)cc1 | x | x | 80.7* | x | 3.5
Cn1cc(S(=O)(=O)CC(=O)N2CCCc3ccccc32)c2ccccc21 | 109.0 | 4.4 | 65.1* | -6.1 | 36.7
CCCCCN(C(=O)CCC(=O)OCc1ccc(Cl)cc1Cl)c1c(N)n(CCCC)c(=O)[nH]c1=O | x | x | -8.9 | x | x
CCOC(=O)c1c(C)nc2c(c1-c1ccccc1)C(=O)c1ccccc1-2 | 90.1 | 0.1 | 24.7 | 22.5 | 23.4
Cc1cc2ncc(-c3cccs3)nc2cc1C | x | x | 69.1* | x | x
O=C(Nc1ccc([N+](=O)[O-])cc1)C1C(c2ccccc2)=C1c1ccccc1 | 133.3* | -6.4 | 40.9 | -26.3 | 10.3
CC(=O)Oc1c(C)cc(Cl)cc1C(=O)Nc1ccc([N+](=O)[O-])cc1Cl | 62.9 | 3.1 | 31.5 | 45.7* | 39.2
COc1ccc(Cl)cc1C(=O)Nc1ccncc1 | x | x | -10.6 | x | x

High-throughput results as filed in PubChem.
